High-throughput results deposited in PubChem BioAssay by several laboratories.
sPLA2-III inh – human group III sPLA2 inhibitors, primary screen, biochemical, QFRET, BODIPY PC-A2 liposome substrate | Group 3 secretory phospholipase A2 (Homo sapiens), Q9NZ20 | QFRET BODIPY PC-A2 liposome hydrolysis, fluorescence | inhibition, % at 12.2 µM | hit rate 0.56% among 370,000 | AID 743126, 2013;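 active = inhibition above mean plus 3 SD of compounds lying within the high and low control bounds, cut at about 19% in these data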;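 note: 0% = median of test compound wells and 100% = no enzyme DMSO wells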
SR-BI HDL uptake – inhibitors of SR-BI mediated HDL lipid uptake, primary screen, ldlA[mSR-BI] cells, fluorescence, single point; Scavenger receptor class B member 1 (Mus musculus), Q61009; ldlA[mSR-BI] CHO cells, DiI-HDL uptake fluorescence, 3 h; inhibition, % at 12.5 µM; hit rate 0.96% among 320,000; AID 488896, 2010;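 active = mean replicate inhibition of at least 70% and a set share of replicates each scoring 70 or more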;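 note: 0% = median of neutral control wells and 100% = median of positive control wells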
Target sequence (Q61009 whole entry, looked up): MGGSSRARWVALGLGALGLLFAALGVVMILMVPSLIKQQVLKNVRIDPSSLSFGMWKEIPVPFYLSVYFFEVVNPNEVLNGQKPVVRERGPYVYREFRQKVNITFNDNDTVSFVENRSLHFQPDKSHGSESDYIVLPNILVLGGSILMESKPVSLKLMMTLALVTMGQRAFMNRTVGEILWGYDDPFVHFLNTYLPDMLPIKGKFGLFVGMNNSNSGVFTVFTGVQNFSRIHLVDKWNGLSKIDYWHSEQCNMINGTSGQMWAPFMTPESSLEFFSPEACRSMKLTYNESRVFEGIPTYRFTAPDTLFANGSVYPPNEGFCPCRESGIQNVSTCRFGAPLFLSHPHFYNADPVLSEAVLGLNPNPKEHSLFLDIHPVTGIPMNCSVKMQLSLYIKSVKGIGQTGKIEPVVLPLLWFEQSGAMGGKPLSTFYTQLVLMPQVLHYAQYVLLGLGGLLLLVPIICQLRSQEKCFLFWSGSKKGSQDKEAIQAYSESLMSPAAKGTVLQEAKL
NSD2 HMT inh – NSD2 histone methyltransferase inhibitors, primary screen, biochemical, AlphaScreen, single concentration, set 2 | Histone-lysine N-methyltransferase NSD2 (Homo sapiens), O96028 | NSD2 peptide methylation, 120 min | inhibition, % at 12.5 µM | hit rate 0.54% among 310,000; in the data active = inhibition above about 50%
ARNT TACC3 PPI – disruptors of ARNT/TACC3 protein interaction, primary screen, biochemical, AlphaScreen, single concentration. inhibition, % at 9.99 µM. AID 623870, 2012. AlphaScreen His-ARNT PAS-B/GST-TACC3 binding, luminescence; TACC3 fragment carries E629A point mutation. hit rate 0.66% among 390,000. Transforming acidic coiled-coil-containing protein 3 (Homo sapiens), Q9Y6A5;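 active = mean inhibition of replicates at least 50% and at least half of replicates each reaching 50%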;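 note: 0% = complete ARNT plus TACC3 wells and 100% = ARNT alone without TACC3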
Xi reactivation – activators of inactive X chromosome reactivation, primary screen, imaging, XiGFP fibroblasts, GFP high-content imaging, set 2; hit rate 0.055% among 360,000; XiGFP mouse fibroblasts, % GFP-positive cells imaging, 3 d; cells co-treated with 5-aza-dC sensitizer; scaled so ellipticine positive control = 100%; activation, % at 7.58 µM; AID 743238, 2013;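 active = mean normalized replicate activation at least 10% and every replicate at or above 10%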;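 note: 0% = median of on-plate neutral control wells and 100% = ellipticine 6 µM median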
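System: 68-5-11 XiGFP fibroblast line | Buffer or medium: DMEM containing 5-aza-dC | Compound: Single point | Times: Compounds 3 days, fix/stain 15 min at room temperature | Benchmarks: Positive control ellipticine, 6 µM final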
SR-BI uptake up – activators of SR-BI mediated DiI-HDL uptake, primary screen, ldlA[mSR-BI] CHO cells, DiI fluorescence; activation, % at 12.5 µM; hit rate 0.096% among 320,000; 3 h; 100 = double the neutral-control signal;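 active = mean replicate activation of at least 60% and every replicate at or above 60%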;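 note: 0% = median plate neutral-control signal and 100% = twice that signal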
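Material – SR-BI-overexpressing, LDLR-lacking CHO cells · Medium – BSA-supplemented, HEPES-buffered Ham's F12, pH 7.4 · Doses – single concentration · Times – compound with DiI-HDL co-incubation, 3 h at 37 °C · Measured by – bottom-read fluorescence, 550/595 nm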
Numbers without * were called inactive. Most compounds without a hit are left out; they make up all but 2% or so of the library.

What do the screens show for `COc1ccccc1NC(=O)CN1C(=O)NC(CC(C)C)C1=O` (centres undefined)?
sPLA2-III inh: -3; SR-BI HDL uptake: -4; ARNT TACC3 PPI: 5; SR-BI uptake up: 4

Results for CCOC(=O)c1ccc(N=C2C(=S)N(c3ccc(C(=O)OCC)cc3)C(=N)N2/N=C/c2ccccc2)cc1 ?
sPLA2-III inh: -9; SR-BI HDL uptake: 76*; SR-BI uptake up: -76

How did CN(CC(=O)Nc1ccc(F)cc1)C(=O)Cc1ccsc1 do in these assays?
sPLA2-III inh: 10; SR-BI HDL uptake: 2; NSD2 HMT inh: 1; ARNT TACC3 PPI: 2; Xi reactivation: 0; SR-BI uptake up: -2

How did CCOc1ncccc1C(=O)NNC(=O)c1cccc(S(=O)(=O)N2CCOCC2)c1 do in these assays?
sPLA2-III inh: 5; SR-BI HDL uptake: 19; NSD2 HMT inh: -4; ARNT TACC3 PPI: 6; Xi reactivation: 0; SR-BI uptake up: -19

Results for CN(C(=O)c1ccccc1)C1c2c(ccc3ccccc23)OCC1CO (centres undefined) ?
sPLA2-III inh: -6; SR-BI HDL uptake: -25; NSD2 HMT inh: 0; ARNT TACC3 PPI: 0; Xi reactivation: 0; SR-BI uptake up: 25

What do the screens show for `C(=N\Nc1ccc2nncn2n1)/c1ccccn1`?
sPLA2-III inh: 0; SR-BI HDL uptake: -5; NSD2 HMT inh: -9; ARNT TACC3 PPI: 51*; Xi reactivation: 0; SR-BI uptake up: 5

How did COc1cccc(NC(=O)c2ccnc(N3CCC(C(=O)NCc4cc(OC)ccc4OC)CC3)c2)c1 do in these assays?
SR-BI HDL uptake: 79*; NSD2 HMT inh: -1; ARNT TACC3 PPI: -6; SR-BI uptake up: -79

Results for CO[C@@H]1CN(C)C(=O)c2ccc(NC(=O)c3cnccn3)cc2OC[C@@H](C)N(C(=O)C2CC2)C[C@H]1C ?
ARNT TACC3 PPI: -1; Xi reactivation: 0

How did Cc1noc(C)c1NC(=O)NCC[C@H]1CC[C@@H](NC(=O)Nc2cccc(Cl)c2)[C@H](CO)O1 do in these assays?
ARNT TACC3 PPI: -9; Xi reactivation: 0

How did COc1cccc(/C=N/NC(=O)c2cc(-c3ccccn3)nc3ccccc23)c1O do in these assays?
sPLA2-III inh: -2; SR-BI HDL uptake: 103*; NSD2 HMT inh: 3; ARNT TACC3 PPI: -6; Xi reactivation: 0; SR-BI uptake up: -103

What do the screens show for `Cc1c(NC(=S)N/N=C/c2cc([N+](=O)[O-])ccc2O)c(=O)n(-c2ccccc2)n1C`?
sPLA2-III inh: 8; NSD2 HMT inh: -3; ARNT TACC3 PPI: 70*; Xi reactivation: 0

Results for O=C(NNC1=C(C(=O)C(F)(F)F)CCC1)c1ccc(Cl)cc1 ?
sPLA2-III inh: 3; SR-BI HDL uptake: 93*; NSD2 HMT inh: 2; ARNT TACC3 PPI: 37; SR-BI uptake up: -93

Results for O=[N+]([O-])c1ccc(Nc2ccccc2)c2nonc12 ?
sPLA2-III inh: 2; SR-BI HDL uptake: -16; NSD2 HMT inh: 24; ARNT TACC3 PPI: 8; Xi reactivation: 0; SR-BI uptake up: 16

How did Cc1ccc(C2(c3noc(CN(C)Cc4cnn(C)c4)n3)CCCC2)cc1 do in these assays?
sPLA2-III inh: -5; SR-BI HDL uptake: -122; NSD2 HMT inh: -9; Xi reactivation: 0; SR-BI uptake up: 122*

Results for Cc1ccc(NC(=S)N=Nc2c(O)n(C)c3ccc(S(=O)(=O)N4CCOCC4)cc23)cc1 ?
sPLA2-III inh: 10; SR-BI HDL uptake: 47; NSD2 HMT inh: 3; ARNT TACC3 PPI: -5; Xi reactivation: 0; SR-BI uptake up: -47

How did CC(C)CCNC(=O)COc1ccc2c3c(c(=O)oc2c1)CCC3 do in these assays?
sPLA2-III inh: -3; SR-BI HDL uptake: -19; NSD2 HMT inh: -1; ARNT TACC3 PPI: -8; SR-BI uptake up: 19

How did CC(=O)C(C(c1ccccc1)N1CCOCC1)N1CCOCC1 (centres undefined) do in these assays?
sPLA2-III inh: 4; SR-BI HDL uptake: -14; NSD2 HMT inh: 1; ARNT TACC3 PPI: -4; Xi reactivation: 0; SR-BI uptake up: 14

What do the screens show for `CCc1cccc(CC)c1NC(=O)CN(CC(=O)O)CC(=O)O`?
sPLA2-III inh: -1; SR-BI HDL uptake: -1; ARNT TACC3 PPI: 18; Xi reactivation: 0; SR-BI uptake up: 1

What do the screens show for `O=C(Nc1cccnc1)c1cc(-c2ccccc2)on1`?
sPLA2-III inh: -2; SR-BI HDL uptake: -24; NSD2 HMT inh: -2; ARNT TACC3 PPI: -3; SR-BI uptake up: 24

Results for COc1cc(-c2noc(-c3cccc(Cl)c3)n2)cc(OC)c1OC ?
sPLA2-III inh: 0; SR-BI HDL uptake: 76*; NSD2 HMT inh: 2; ARNT TACC3 PPI: 1; SR-BI uptake up: -76

Results for COc1cc(C(=O)Nc2nc3ccc(C)cc3s2)ccc1OCc1c(C)noc1C ?
sPLA2-III inh: -4; SR-BI HDL uptake: 56; NSD2 HMT inh: 3; ARNT TACC3 PPI: -6; SR-BI uptake up: -56

How did O=C(Nc1cc(Br)ccc1O)c1cnn2c(C(F)F)cc(C3CC3)nc12 do in these assays?
sPLA2-III inh: -23; SR-BI HDL uptake: 77*; NSD2 HMT inh: 0; ARNT TACC3 PPI: 38; Xi reactivation: 0; SR-BI uptake up: -77

Results for COc1ccc2c(c1)c(/C=N/Nc1nc3ccccc3[nH]1)c(C)n2C ?
sPLA2-III inh: -1; SR-BI HDL uptake: 65; NSD2 HMT inh: 3; ARNT TACC3 PPI: 7; Xi reactivation: 17*; SR-BI uptake up: -65

What do the screens show for `O=C(CN(c1cccc(Cl)c1)S(=O)(=O)c1ccc(Cl)cc1)NCc1ccccn1`?
sPLA2-III inh: -5; SR-BI HDL uptake: 83*; NSD2 HMT inh: -2; ARNT TACC3 PPI: 47*; Xi reactivation: 0; SR-BI uptake up: -83

What do the screens show for `Cc1ccccc1Oc1cc(-n2ncc(Cl)c(Cl)c2=O)ncn1`?
sPLA2-III inh: 21*; SR-BI HDL uptake: 22; NSD2 HMT inh: 1; ARNT TACC3 PPI: -8; Xi reactivation: 7; SR-BI uptake up: -22

What do the screens show for `CC(OC(=O)Cc1c[nH]c2ccccc12)C(=O)N(C)c1ccccc1` (centres undefined)?
sPLA2-III inh: -65; SR-BI HDL uptake: -7; NSD2 HMT inh: 3; ARNT TACC3 PPI: 4; Xi reactivation: 0; SR-BI uptake up: 7

Results for CSC(=Nc1ccccc1)N=C(SCc1ccccc1)N(C)C ?
sPLA2-III inh: 6; SR-BI HDL uptake: 86*; NSD2 HMT inh: 6; ARNT TACC3 PPI: -2; Xi reactivation: 0; SR-BI uptake up: -86
